# Assay outcomes deposited in PubChem by several laboratories.
# Hits are enriched below; roughly 4.8% of the tested compounds scored in any of these assays.
# XBP1 UPR activ: adaptive UPR (XBP1) activation. CHO-XBP1 luciferase reporter, IRE1-XBP1 UPR activation, luminescence; percent of tunicamycin response, DMSO as zero. activation, % at 20 µM. AID 463104. 0.33% of 330,000 active;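 active = versus positive control, 20 µM dose yields 30% or more activation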
#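 incubation = overnight seeding at 37 °C, 6 h compound treatment at 37 °C | assay system = CHO-XBP1 cells stably carrying IRE1-XBP1-driven luciferase reporter | input = 1000 cells per well | detection = luciferase luminescence | dosing = single point, 20 µM final compound, 1% DMSO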
# Mdm2-MdmX inh: human Mdm2/MdmX binding inhibition; SaOS-2 split-luciferase Mdm2/MdmX complementation, luminescence; inhibition, % at 8 µM; 3% of 330,000 active; AID 485346;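 active = inhibition of at least 50% at 8 µM in the primary screen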
# Target sequence (O15151 whole entry, looked up): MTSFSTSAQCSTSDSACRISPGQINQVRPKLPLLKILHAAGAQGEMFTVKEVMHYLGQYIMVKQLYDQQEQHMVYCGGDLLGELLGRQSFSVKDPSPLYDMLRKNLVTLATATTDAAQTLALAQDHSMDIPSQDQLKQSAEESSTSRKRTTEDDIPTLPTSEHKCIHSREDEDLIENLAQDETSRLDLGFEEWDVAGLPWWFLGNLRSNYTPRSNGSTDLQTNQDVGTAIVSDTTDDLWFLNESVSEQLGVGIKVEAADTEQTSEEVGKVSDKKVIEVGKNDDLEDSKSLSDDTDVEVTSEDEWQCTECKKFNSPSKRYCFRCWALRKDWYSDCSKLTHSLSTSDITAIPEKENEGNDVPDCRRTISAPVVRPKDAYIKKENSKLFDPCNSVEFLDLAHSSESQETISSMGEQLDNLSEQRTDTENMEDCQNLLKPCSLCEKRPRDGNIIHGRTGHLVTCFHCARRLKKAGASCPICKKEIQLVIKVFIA
# Target sequence (Q00987 whole entry, looked up): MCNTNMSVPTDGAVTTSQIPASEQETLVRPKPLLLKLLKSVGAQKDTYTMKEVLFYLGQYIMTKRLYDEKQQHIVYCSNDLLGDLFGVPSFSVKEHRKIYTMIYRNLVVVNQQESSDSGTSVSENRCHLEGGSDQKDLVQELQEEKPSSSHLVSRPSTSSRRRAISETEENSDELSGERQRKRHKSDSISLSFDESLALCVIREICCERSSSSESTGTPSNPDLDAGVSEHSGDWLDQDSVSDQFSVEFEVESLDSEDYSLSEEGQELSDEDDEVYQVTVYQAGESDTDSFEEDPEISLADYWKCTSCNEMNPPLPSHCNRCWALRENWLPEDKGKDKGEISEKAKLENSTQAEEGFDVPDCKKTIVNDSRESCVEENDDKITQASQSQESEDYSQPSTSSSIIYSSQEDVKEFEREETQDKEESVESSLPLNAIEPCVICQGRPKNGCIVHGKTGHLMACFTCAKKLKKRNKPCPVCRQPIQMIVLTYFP
# SKKanGAS inh: SKKanGAS growth inhibition; 1.3% of 300,000 active; AID 1662; inhibition, % at 7.5 µM; S. pyogenes SKKanGAS, kanamycin growth, BacTiter-Glo, 6 h;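 active = mean replicate score, as percent of positive control median, at least 50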;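 note: strain carries kanamycin resistance gene driven by streptokinase promoter and grows in 40 µg/ml kanamycin; loss of luminescence reflects streptokinase promoter inhibition or plain growth inhibition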
# Beta apoptosis: beta cell apoptosis inhibition. INS-1E cytokine-induced death, ATP luminescence, 48 h; percent of positive-control rescue, neutral wells zero. protection from apoptosis, % (no concentration beside the values). 0.8% of 300,000 active. AID 435005;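 active = Every replicate reaches about 75%, or at least half do and their mean reaches it too, limit read from the data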;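 note: higher means more ATP so stronger rescue from cytokine killing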
# UPR CHOP act: apoptotic UPR (CHOP) activation. CHO-CHOP luciferase reporter, luminescence; percent of tunicamycin response over DMSO baseline. activation, % at 10 µM. 0.34% of 330,000 active. AID 449763;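 active = at 10 µM dose, activation of 40% or more, normalized to positive control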
#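 System: CHO CHOP reporter cells. Amount: 500 cells per well. Buffer or medium: F12 medium, 10% FBS. Compound dosing: one dose, 10 µM in 0.5% DMSO. Incubation: 6 h compound exposure at 37 °C after overnight seeding. Technique: Steady-Glo luciferase luminescence. Benchmarks: tunicamycin and DMSO controls.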
# CSC inhib: cancer stem cell inhibition | cancer stem cell-like cells viability, luminescence | inhibition, % at 7.5 µM | 1.1% of 300,000 active | AID 2717; in the data active = inhibition above about 75%; tested in HMLE shEcad cells
# Mdm2-MdmX conf: confirmation of human Mdm2/MdmX interaction inhibitors | AID 489028 | Mdm2-MdmX binding, luminescent assay | shares compounds with Mdm2-MdmX inh | 55% of 10,000 active | inhibition, % at 8 µM; in the data active = inhibition above about 40%
# Full FLuc ctr: full-length luciferase inhibition in Mdm2/MdmX counter-screen; shares compounds with Mdm2-MdmX inh; SaOS-2 full-length luciferase counterscreen, luminescence; inhibition, % at 8 µM; 77% of 6,200 active;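 active = mean inhibition at 8 µM reaching about 37%, which flags the compound as non-specific, limit read from the data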;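 note: p53-null SaOS-2 cells with luciferase driven by a doxycycline-inducible promoter; compound on cells about two nights before reading with doxycycline added after day one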
# Hits are given with their value; i = inactive; nt = no result given.
SMILES,XBP1 UPR activ,Mdm2-MdmX inh,SKKanGAS inh,Beta apoptosis,UPR CHOP act,CSC inhib,Mdm2-MdmX conf,others
C[C@]12CC[C@H]3[C@@H](CC[C@]4(O)C[C@@H](O)CC[C@]34C=O)[C@@]1(O)CC[C@@H]2C1=CC(=O)OC1,i,69.5,nt,i,i,101.2,69.1,Full FLuc ctr=i
N=C1c2ccccc2CN1c1ccc(F)c([N+](=O)[O-])c1,i,52.6,i,i,i,i,i,
CC12CC[C@H]3[C@@H](CCC4(O)C[C@H](O)CCC34/C=N/NC(=O)c3ccccc3Cl)C1(O)CCC2C1=CC(=O)OC1 (stereo not given in full),i,i,i,i,i,i,nt,
COc1cc2c(c(OC)c1OC)-c1ccc(O)c(=O)cc1[C@@H](NC(C)=O)CC2,i,i,nt,i,i,i,nt,
CCCCOC(=O)c1ccccc1C(=O)OCc1ccccc1,i,i,nt,i,i,i,nt,
N#CC(C#N)=C(N)c1cccnc1,i,54.8,i,nt,i,i,i,
COc1ccc2c(c1)NP(=S)(Oc1ccccc1)N2 (stereo not given),i,i,i,i,i,i,nt,
c1cc2c(cc1[C@H]1OCC3C1CO[C@@H]3c1ccc3c(c1)OCO3)OCO2 (stereo not given in full),i,i,nt,nt,i,nt,nt,
CCC1(CC)C(=O)C=CNC1=O,i,i,nt,nt,i,i,nt,
CN(C/N=C(\N)N[N+](=O)[O-])S(=O)(=O)c1ccccc1,i,i,i,i,i,i,nt,
CCCCn1c(O)c(/C(C)=N/NC(=O)Nc2ccccc2)c(=O)[nH]c1=O,i,i,i,i,i,i,nt,
CNC(=O)c1cccn(Cc2ccc(C(F)(F)F)cc2)c1=O,i,56.3,i,i,i,i,i,
COC(=O)C1=C(c2cc3ccccc3s2)C[C@@H]2CC[C@H]1N2C(=O)NCc1ccc(C(F)(F)F)cc1,i,57.4,i,i,i,i,i,
CCCCn1c(O)c(C(C)=NCCCN(CC)CC)c(=O)[nH]c1=O,i,i,i,i,i,i,nt,
CCOc1cccc(=NC2CCCCC2)c2c(C)n(C)c(C)c12,i,53.8,i,i,i,i,i,
Ic1ccccc1CN[C@@H]1C2CCN(CC2)[C@@H]1C(c1ccccc1)c1ccccc1,i,94.4,nt,nt,i,nt,42.0,Full FLuc ctr=65.8
N[C@@H](Cc1ccc(N(CCCl)CCCl)cc1)C(=O)O,i,68.1,nt,i,i,i,i,Full FLuc ctr=36.4
C=C1C2C[C@H](O)C(C)(C)[C@@]2(O)[C@H](O)C[C@]23C[C@@](C)(O)[C@H](CC[C@H]12)[C@H]3OC(C)=O (stereo not given in full),i,i,i,i,i,i,nt,
CCN(C(=O)COC(=O)C(O)(c1ccccc1)c1ccccc1)c1c(N)n(Cc2ccccc2)c(=O)[nH]c1=O,i,i,nt,nt,i,nt,nt,
COc1ccc(C2=NCc3nnc(C)n3-c3ccc(Cl)cc32)cc1Cl,i,64.9,i,i,i,i,i,
Cc1ccc(Oc2cc(NN3CCCCC3)c([N+](=O)[O-])cc2[N+](=O)[O-])c([N+](=O)[O-])c1,i,50.6,i,i,i,i,i,
O=C(Cc1ccccc1)OCCNC(=O)c1cccnc1,i,i,i,nt,i,nt,nt,
O=C1CCN(C(=O)C(Cl)Cl)N1,i,i,i,i,i,i,nt,
CN1CCc2c(C#N)c(Cl)nc(Cl)c2C1,i,i,i,i,i,i,nt,
C[C@]12CCC3C(CCC4=CC(O)CC[C@@]43/C=N/O)C1(O)CCC2C1=CC(=O)OC1 (stereo not given in full),i,58.4,i,i,i,115.4,72.0,Full FLuc ctr=i
COc1cc2c(c(OC)c1OC)-c1ccc(O)cc1[C@@H](NC(C)=O)CC2,i,63.0,i,i,i,i,64.8,Full FLuc ctr=106.7
CC(=O)c1ccc(OC(C)C)c(Cc2c(O)[nH]c(=S)[nH]c2=O)c1,i,i,i,i,i,i,nt,
Fc1ccccc1CNC1CN2CCC1CC2 (stereo not given),i,i,i,i,i,i,nt,
COc1ccccc1C1=NCc2nnc(C)n2-c2ccc(Cl)cc21,i,i,i,i,i,i,nt,
